Laboratory results: article PMC5678849 (Kidney International Reports, 2017)
Read-outs that look alike come from different tables or passages of the source. Marks after values point to notes of the source that are not given here.

How the values were obtained:
[1] = tested on: BAP, TRACP-5b, FGF23 serum levels; test: Serum BAP, TRACP-5b and FGF23, multiple-dose study; format: in vivo, human (Japanese hemodialysis patients with SHPT)
In short: (§1)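 Blood was drawn before each dialysis, plus serial samples after the day 1 and day 27 injections. Serum iPTH, BAP, TRACP-5b and FGF23 were measured centrally. Data are percent change from baseline, mean ± SD.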

[2] = Antibodies against etelcalcetide, ELISA; format: in vivo, human (Japanese hemodialysis patients with SHPT); settings: validated ELISA
[3] = tested on: serum albumin-corrected calcium (cCa); test: Serum cCa change, multiple-dose study; format: in vivo, human (Japanese hemodialysis patients with SHPT); settings: mean ± SD
In short: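 Randomized, double-blind, placebo-controlled, 16 centres. Patients: ≥20 y, hemodialysis 3×/week ≥90 days, iPTH ≥ 300 pg/ml, cCa ≥ 9.0 mg/dl, dialysate Ca ≥2.25 mEq/l. Blood taken before each dialysis; follow-up to day 55. Serum cCa measured centrally; percent change from baseline at day 55 or withdrawal.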

[4] = tested on: serum intact parathyroid hormone (iPTH); test: Serum iPTH change, single-dose study; format: in vivo, human (Japanese hemodialysis patients with SHPT); settings: for serum iPTH, mean maximum change from the baseline: mean ± SD, n = 4
In short: (§2)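 Japanese hemodialysis patients with SHPT received a single 5, 10 or 20 mg i.v. injection, or placebo, via the venous blood line after dialysis. Active groups had n = 4; placebo was pooled across cohorts. Serum iPTH, albumin-corrected Ca and P were measured by a central laboratory. Data are percent change from baseline over time, with mean maximum change from baseline, reported descriptively as mean ± SD.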

[5] = cited from earlier work
[6] = tested on: serum P; test: Serum phosphorus change; format: in vivo, human (Japanese hemodialysis patients with SHPT); settings: for serum P, percent change from the baseline at the end of the treatment or withdrawal: mean ± SD
[7] = Safety and tolerability, single-dose study; format: in vivo, human (Japanese hemodialysis patients with SHPT)
In short: (§3)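 Safety was assessed descriptively from AEs, vital signs, clinical laboratory tests and 12-lead ECGs (centrally analyzed, QTc by Fridericia). Anti-drug antibodies were measured by validated ELISA. Hypocalcemia was defined as cCa < 7.5 mg/dl. Dosing was a single i.v. injection after dialysis (5, 10 or 20 mg), or 2.5 or 5 mg i.v. three times weekly for 4 weeks. Each dose cohort started only after the earlier cohorts met the safety criteria.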

[8] = tested on: serum intact parathyroid hormone (iPTH); test: Serum iPTH change, multiple-dose study; format: in vivo, human (Japanese hemodialysis patients with SHPT); settings: mean ± SD; for serum iPTH, percent change 30 minutes after injection / serum iPTH, percent change from baseline on day 3: multiple-dose study; for serum iPTH, percent change 30 minutes after injection: first injection, n = 8
In short: as §1

[9] = Safety and tolerability, multiple-dose study; format: in vivo, human (Japanese hemodialysis patients with SHPT)
In short: as §3

[10] = Plasma etelcalcetide pharmacokinetics, multiple-dose study; format: in vivo, human (Japanese hemodialysis patients with SHPT); settings: for AUC(0-t) / Cmax: human, plasma, iv; for AUC(0-t): AUClast
In short: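 Two cohorts of 11 hemodialysis patients with SHPT, randomized 8:3 to drug or placebo. Plasma drug was measured by LC/MS/MS, with samples taken before each dialysis. Per-subject noncompartmental Cmax and AUClast were compared for the day 1 and day 27 injections. Values are geometric mean (95% CI).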

[11] = tested on: serum albumin-corrected calcium (cCa); test: Serum cCa change, single-dose study; format: in vivo, human (Japanese hemodialysis patients with SHPT); settings: mean ± SD, n = 4
In short: as §2

[12] = Plasma etelcalcetide pharmacokinetics, single-dose study; format: in vivo, human (Japanese hemodialysis patients with SHPT); settings: human, iv
In short: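 Japanese hemodialysis patients (≥20 y) with SHPT, iPTH ≥ 300 pg/ml and cCa ≥ 9.0 mg/dl, randomized 2:1 to drug or placebo in cohorts of 6. A single i.v. injection (5, 10 or 20 mg) was given via the venous blood line after dialysis. Plasma drug was measured by LC/MS/MS. Cmax and AUClast (to the last quantifiable point before the next hemodialysis) were derived per subject by noncompartmental analysis and reported as mean ± SD.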

[13] = 2.5 mg i.v. 3 times weekly for 4 weeks
[14] = 5 mg i.v. 3 times weekly for 4 weeks
[15] = M1, 2.5 mg, n = 7, geometric mean (95% confidence interval)
[16] = M2, 5 mg, n = 8, geometric mean (95% confidence interval)
[17] = 2.5 mg, M1, 2.5 mg i.v. 3 times weekly for 4 weeks, day 1 (first administration), n = 8, mean ± SD
[18] = 5 mg, M2, 5 mg i.v. 3 times weekly for 4 weeks, day 1, n = 8, mean ± SD
[19] = 5 mg, M2, 5 mg i.v. 3 times weekly for 4 weeks, day 27, n = 8, mean ± SD

Which “serum FGF23” value ([1]; day 29) does the source give for CC(=O)N[C@H](CSSC[C@H](N)C(=O)O)C(=O)N[C@H](C)C(=O)N[C@H](CCCNC(=N)N)C(=O)N[C@H](CCCNC(=N)N)C(=O)N[C@H](CCCNC(=N)N)C(=O)N[C@H](C)C(=O)N[C@H](CCCNC(=N)N)C(N)=O [etelcalcetide, Etelcalcetide] here?
Its value is “tended to decrease”.

And the “serum BAP before hemodialysis” value ([1]; day 29, etelcalcetide groups)?
The value was “remained unchanged”.

What about the “serum TRACP-5b” value ([1]; day 29, etelcalcetide groups) of the same molecule?
The value was “a trend toward decreases”.

And the “serum FGF23” value ([1]; day 55)?
The value was “a trend toward a return to baseline levels”.

What about the “serum BAP before hemodialysis” value ([1]; day 55, etelcalcetide groups) of the same molecule?
The value was “trends toward decreases”.

What about the “serum TRACP-5b” value ([1]; day 55, etelcalcetide groups) of the same molecule?
Its value is “a return to baseline”.

And the antietelcalcetide antibodies ([2]; multiple-dose study)?
The antietelcalcetide antibodies was “No antietelcalcetide antibodies were detected”.

What about the antietelcalcetide antibodies ([2]; single-dose study) of the same molecule?
Its antietelcalcetide antibodies is “No antietelcalcetide antibodies were detected”.

What about the “serum cCa, mean percent change from the baseline at the end of the study or at withdrawal” value [3, 13] of the same molecule?
Its value is −7.05% ± 4.60%.

And the “serum cCa, mean percent change from the baseline at the end of the study or at withdrawal” value [3, 14]?
Its value is −12.75% ± 4.88%.

What about the “serum iPTH, mean maximum change from the baseline” value ([4]; single i.v. 5 mg) of the same molecule?
Its value is −50.43% ± 12.63%.

And the “serum iPTH, mean maximum change from the baseline” value ([4]; single i.v. 10 mg)?
The value was −69.26% ± 11.35%.

And the “serum iPTH, percent change from the baseline” value ([4]; single i.v. 20 mg, at 56 hours)?
Its value is “approximately −30%”.

What about the tolerability ([5]; 3-times-weekly 5- and 10-mg doses for 4 weeks, non-Japanese patients) of the same molecule?
The tolerability was “tolerable”.

And the tolerability ([5]; single i.v. injection at 5 to 60 mg, non-Japanese SHPT patients)?
The tolerability was “tolerable”.

What about the tolerability ([5]; single injection of 5 mg, healthy Japanese subjects, ref unpublished data) of the same molecule?
Its tolerability is “tolerable”.

What about the “serum P, percent change from the baseline at the end of the treatment or withdrawal” value [6, 13] of the same molecule?
Its value is −14.68% ± 13.38%.

What about the “serum P, percent change from the baseline at the end of the treatment or withdrawal” value [6, 14] of the same molecule?
The value was −13.79% ± 18.18%.

What about the “serum P versus placebo” value ([6]; single-dose study, from 4 hours to day 4) of the same molecule?
The value was “remained lower”.

And the “patients with AEs” value ([7]; single i.v. 10 mg, 1 patient of 4 (APTT), considered unrelated to treatment)?
The value was 25.0%.

And the “hypocalcemia with cCa < 7.5 mg/dl” value ([7]; single i.v. 5, 10 or 20 mg)?
The value was “No patients developed hypocalcemia”.

What about the “deaths or serious adverse events” value ([7]; single-dose study, 5, 10 or 20 mg i.v.) of the same molecule?
Its value is “No deaths or serious adverse events (AEs) were reported”.

And the “serum iPTH, percent change from the baseline at the end of the study or at study withdrawal” value [8, 13]?
Its value is −26.25% ± 26.94%.

And the “serum iPTH, percent change from the baseline at the end of the study or at study withdrawal” value [8, 14]?
The value was −45.65% ± 20.06%.

And the “serum iPTH, percent change 30 minutes after injection” value ([8]; 2.5 mg i.v.)?
The value was −41.65% ± 19.36%.

What about the “serum iPTH, percent change from baseline on day 3” value ([8]; 2.5 mg i.v.) of the same molecule?
Its value is −24.25% ± 13.36%.

What about the “serum iPTH, percent change 30 minutes after injection” value ([8]; 5 mg i.v.) of the same molecule?
The value was −58.60% ± 6.47%.

What about the “serum iPTH, percent change from baseline on day 3” value ([8]; 5 mg i.v.) of the same molecule?
The value was −32.64% ± 18.20%.

What about the “patients with AEs” value ([9]; 2.5 mg i.v. 3 times weekly for 4 weeks, 7 patients of 8) of the same molecule?
The value was 87.5%.

What about the “serious AE” value ([9]; 2.5 mg i.v. 3 times weekly, relationship to treatment not ruled out) of the same molecule?
The value was “cardiopulmonary arrest”.

What about the “serious AE” value ([9]; 5 mg i.v. 3 times weekly) of the same molecule?
Its value is “no serious AE was reported”.

What about the “patients with AEs” value ([9]; 5 mg i.v. 3 times weekly for 4 weeks, 3 patients of 8) of the same molecule?
The value was 37.5%.

And the deaths ([9]; multiple-dose study)?
Its deaths is “No deaths occurred”.

And the “hypocalcemia with serum cCa < 7.5 mg/dl” value ([9]; multiple-dose study, 2.5 or 5 mg i.v. 3 times weekly for 4 weeks)?
The value was “No patients experienced hypocalcemia”.

And the “AUClast ratio day 27/day 1” value [10, 15]?
Its value is 3.05 (2.91–3.19) ^c.

What about the “Cmax ratio day 27/day 1” value [10, 15] of the same molecule?
Its value is 1.18 (0.86–1.62) ^c.

And the “AUClast ratio day 27/day 1” value [10, 16]?
The value was 3.20 (2.87–3.57) ^c.

And the “Cmax ratio day 27/day 1” value [10, 16]?
Its value is 1.09 (0.90–1.32) ^c.

What about the AUC(0-t) [10, 17] of the same molecule?
The AUC(0-t) was 600 ± 133 ng·h/mL.

And the AUC(0-t) ([10]; 2.5 mg, M1, 2.5 mg i.v. 3 times weekly for 4 weeks, day 27 (last administration), n = 7, mean ± SD)?
The AUC(0-t) was 1830 ± 380 ng·h/mL.

And the Cmax [10, 17]?
Its Cmax is 151 ± 56 ng/mL.

And the AUC(0-t) [10, 18]?
The AUC(0-t) was 1200 ± 560 ng·h/mL.

What about the AUC(0-t) [10, 19] of the same molecule?
The AUC(0-t) was 3860 ± 1840 ng·h/mL.

And the Cmax [10, 18]?
The Cmax was 315 ± 89 ng/mL.

And the Cmax [10, 19]?
Its Cmax is 356 ± 143 ng/mL.

What about the “Cmax at week 4 relative to the initial dose” value ([10]; multiple-dose study) of the same molecule?
Its value is ≤ 1.18 times.

And the “mean AUClast following day 27 injection relative to day 1 injection” value ([10]; multiple-dose study, discussion)?
Its value is “approximately 3 times”.

And the “serum cCa, mean maximum change from the baseline” value (from here on “serum cCa, mean maximum change”) ([11]; single i.v. 5 mg)?
The value was −7.26% ± 3.48%.

What about the “serum cCa, mean maximum change” value ([11]; single i.v. 10 mg) of the same molecule?
The value was −6.79% ± 5.86%.

What about the “serum cCa, mean maximum change” value ([11]; single i.v. 20 mg) of the same molecule?
The value was −14.26% ± 6.01%.

And the AUC(0-t) ([12]; 5 mg)?
The AUC(0-t) was 1110 ± 360 ng·h/mL.

What about the Cmax ([12]; 5 mg) of the same molecule?
The Cmax was 236 ± 89 ng/mL.

What about the AUC(0-t) ([12]; 10 mg) of the same molecule?
Its AUC(0-t) is 2550 ± 110 ng·h/mL.

What about the Cmax ([12]; 10 mg) of the same molecule?
The Cmax was 589 ± 88 ng/mL.

And the AUC(0-t) ([12]; 20 mg)?
The AUC(0-t) was 5460 ± 680 ng·h/mL.

And the Cmax ([12]; 20 mg)?
Its Cmax is 999 ± 135 ng/mL.
